Test results published in ChEMBL document CHEMBL4715761, “LAT1 activity of carboxylic acid bioisosteres: Evaluation of hydroxamic acids as substrates” (Bioorg Med Chem Lett, 2016).

Experiments:
[1] = target: T1, Large neutral amino acids transporter small subunit 1 (Homo sapiens, UniProt Q01650); experiment: Inhibition of human LAT1 expressed in HEK293-T-Rex cells assessed as inhibition of [3H]-gabapentin uptake at 200 uM by scintillation counting cis-inhibition assay; type: cell-based
Summary of the method: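 HEK cells overexpressing human LAT1; test compound at 200 μM added during [3H]-gabapentin uptake (cis-inhibition). Reported as % inhibition relative to background signal without test compound; cell data at least in triplicate.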

[2] = target: T1, Large neutral amino acids transporter small subunit 1; experiment: Inhibition of human LAT1 expressed in HEK293-T-Rex cells assessed as inhibition of [3H]-gabapentin uptake by scintillation counting cis-inhibition assay relative to BCH inhibition (RV = 100%); type: cell-based

T1 sequence (Q01650 whole entry): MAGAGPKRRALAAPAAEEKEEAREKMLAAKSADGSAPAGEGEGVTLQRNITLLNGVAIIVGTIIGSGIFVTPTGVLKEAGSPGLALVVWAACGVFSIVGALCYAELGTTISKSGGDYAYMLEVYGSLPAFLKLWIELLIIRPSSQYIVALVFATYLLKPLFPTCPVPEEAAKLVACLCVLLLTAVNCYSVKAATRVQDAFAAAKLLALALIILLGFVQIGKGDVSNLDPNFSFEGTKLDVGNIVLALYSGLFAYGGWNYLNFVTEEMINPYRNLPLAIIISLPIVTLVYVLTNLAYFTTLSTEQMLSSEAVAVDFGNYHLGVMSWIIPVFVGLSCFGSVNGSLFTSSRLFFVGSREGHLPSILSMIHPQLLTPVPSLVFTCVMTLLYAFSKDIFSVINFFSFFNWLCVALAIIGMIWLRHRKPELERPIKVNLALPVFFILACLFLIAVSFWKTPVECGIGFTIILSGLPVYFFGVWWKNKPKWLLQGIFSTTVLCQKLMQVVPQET

inhibition [1] [%] | IC50 [2] [µM] | SMILES
39 | – | N[C@@H](Cc1ccc(O)cc1)C(=O)NO
– | > 200 | CC[C@H](C)[C@H](N)C(=O)NO
38 | > 200 | NCC(=O)NO
– | > 200 | CC(C)C[C@H](N)C(N)=O
– | > 200 | CSCC[C@H](N)C(=O)NO
35 | – | N[C@@H](Cc1c[nH]c2ccccc12)C(=O)NO
15 | – | CS(=O)(=O)NC(=O)[C@@H](N)Cc1ccccc1
33 | > 200 | NCC(=O)O [GLYCINE]
12 | – | CS(=O)(=O)NC(=O)[C@@H](N)Cc1ccc(O)cc1
50 | > 200 | CC(C)C[C@H](N)C(=O)NO
– | 180 | CSCC[C@H](N)C(=O)O [METHIONINE]
– | > 200 | CONC(=O)[C@@H](N)CC(C)C
– | 150 | CC[C@H](C)[C@H](N)C(=O)O [ISOLEUCINE]
– | 87 | CC(C)C[C@H](N)C(=O)O [LEUCINE]

SMILES | inhibition [1] [%] | IC50 [2] [µM]
N[C@@H](Cc1ccccc1)c1nnn[nH]1 | 11 | –
